Published values from different studies.
Compare with care: the assays were run in different laboratories.
Target: Insulin receptor-related protein (INSRR, Homo sapiens, UniProt P14616)

| Compound | read-out | technique | tested at | remaining binding |
| --- | --- | --- | --- | --- |
| O=C(Nc1cnc(Oc2ccc(F)cc2)nc1)N1CCc2ncccc2[C@@H]1c1ccc(F)cc1 | cell-free assay | competition with immobilised ligand | 1 µM | 84% |
| COc1cnc(Nc2cccc(S(N)(=O)=O)c2)nc1N1CCN(c2ccccc2)C(=O)C1 | binding | competition with immobilised ligand | 1 µM | 100% |
| N[C@H]1CCN(c2nccc(-c3cnn4ncccc34)n2)C1 | binding |  | 1 µM | 97% |
| Nc1ncc2c(n1)-c1c([nH]c3ccc(C#CC4CC4)cc13)CCCC2 | binding | competition with immobilised ligand | 1 µM | 98% |
| COc1ccnn2ncc(-c3ccnc(N(C)C)n3)c12 | binding |  | 1 µM | 99% |
| CN(C)C(=O)Cn1cc(-c2nc(C3(c4ccc(-c5cnc(N)nc5)cc4)CC3)no2)cn1 | cell-free assay | competition with immobilised ligand | 1 µM | 100% |
| c1cnn2ncc(-c3ccnc(N4CCC45COC5)n3)c2c1 | binding |  | 1 µM | 93% |
| COc1cnc(Nc2cccc(S(N)(=O)=O)c2)nc1N1CCN(c2ccccc2)CC1 | binding | competition with immobilised ligand | 1 µM | 100% |
| Cc1cnc(Nc2ccc(C(=O)N3CCC(N4CCCC4)CC3)cc2)nc1-c1cc2ccccc2s1 | binding | competition with immobilised ligand | 1 µM | 44% |
| C[C@@H]1CN(c2cc(-c3nn(C)c4ccc(OC5(C)CC5)cc34)ncn2)C[C@H](C)O1 | cell-free assay | competition with immobilised ligand | 1 µM | 91% |
| C[C@H]1CCN(c2nccc(-c3cnn4ncccc34)n2)C1 | binding |  | 1 µM | 98% |
| C[C@@H](c1ccc(-n2cnc3c(N)ncnc32)cc1)N1CCc2nn(C)c(Cc3ccccc3)c2C1=O | binding | competition with immobilised ligand | 0.1 µM | 91% |
| Cc1nc(C2CCN(C(=O)c3ccc(OC(F)(F)F)cc3N)CC2)c2ncc(N3CCN(C)CC3)cc2n1 | cell-free assay | competition with immobilised ligand | 1 µM | 100% |
| CN(C)c1nccc(-c2cnn3ncccc23)n1 | binding |  | 1 µM | 92% |
| O=C(NCC1CCOCC1)c1n[nH]cc1NC(=O)c1c(F)cccc1F | binding | competition with immobilised ligand | 1 µM | 88% |
| F[C@@H]1CCN(c2nccc(-c3cnn4ncccc34)n2)C1 | binding |  | 1 µM | 100% |
| CNCc1ccccc1-c1csc([C@@H](C)Nc2nc(C)nc3cc(OC)c(OC)cc23)c1 | cell-free assay | competition with immobilised ligand | 1 µM | 95% |
| c1cncc(-c2cccc(Nc3nccc(NC4CCCCC4)n3)c2)c1 | binding | competition with immobilised ligand | 10 µM | 74% |
| O=C(c1ccc(Nc2ncc(Cl)c(-c3cc4ccccc4s3)n2)cc1)N1CCC(N2CCCC2)CC1 | binding | competition with immobilised ligand | 1 µM | 25% |
| COc1cc(-c2cn(C3CCc4ccccc4N(CC(F)(F)F)C3=O)nn2)ccc1-n1ccc(C)n1 (stereo not shown) | cell-free assay | competition with immobilised ligand | 1 µM | 100% |
| O=C(NCCCN1CCOCC1)c1ccc(Nc2nccc(-c3cc4ccccc4s3)n2)cc1 | binding | competition with immobilised ligand | 1 µM | 100% |
| CNC(=O)Nc1ccc2c(c1)CC[C@@]21OC(=O)N(CC(=O)N(Cc2ccc(F)cc2)[C@@H](C)C(F)(F)F)C1=O | cell-free assay | competition with immobilised ligand | 1 µM | 96% |
